Measurements taken from ChEMBL document CHEMBL3745626, “Synthesis of β-boswellic acid derivatives as cytotoxic and apoptotic agents” (Bioorg Med Chem Lett, 2016).
The source made the active and inactive calls. The rule behind the calls is not given here.

How the values were obtained:
[1] = Anticancer activity against human PC3 cells assessed as growth inhibition at 100 uM after 24 hrs by sulforhodamine B assay; format: functional; details: PC-3, 24 h
A549 [2] = assay: Anticancer activity against human A549 cells assessed as growth inhibition at 100 uM after 24 hrs by sulforhodamine B assay; format: functional; details: A549, 24 h
[3] = Anticancer activity against human HT1080 cells assessed as growth inhibition at 100 uM after 24 hrs by sulforhodamine B assay; format: functional; details: HT-1080, 24 h
[4] = Anticancer activity against human HCT116 cells assessed as growth inhibition at 100 uM after 24 hrs by sulforhodamine B assay; format: functional; details: HCT-116, 24 h
T47D = assay: Anticancer activity against human T47D cells assessed as growth inhibition after 24 hrs by sulforhodamine B assay; format: functional, cell-based
Outline: (§1)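 SRB assay on human cancer cell lines over a range of concentrations; inhibitory values calculated from concentration–response data, mean ± SD of three experiments.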

HCT-116 [5] = assay: Induction of apoptosis in human HCT116 cells assessed as PARP cleavage at 1 to 5 uM after 48 hrs by Western blot analysis; format: functional, cell-based
Outline: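 HCT-116 cells incubated 48 h at 1, 2.5 and 5 μM; intact and cleaved PARP-1 detected by western blot, β-actin loading control; paclitaxel positive control.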

HCT-116 [6] = assay: Induction of ROS generation in human HCT116 cells after 48 hrs by 2',7'-dichlorofluorescien diacetate staining based fluorescence microscopy; format: functional, cell-based
Outline: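 HCT-116 cells exposed 48 h at 1 and 2.5 μM, loaded with DCFDA; DCF fluorescence measured by imaging and spectrofluorometry; H2O2 positive control.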

A549 [7] = assay: Anticancer activity against human A549 cells assessed as growth inhibition after 24 hrs by sulforhodamine B assay; format: functional, cell-based; details: A549, 24 h; outline: as §1
[8] = Anticancer activity against human PC3 cells assessed as growth inhibition after 24 hrs by sulforhodamine B assay; format: functional, cell-based; details: PC-3, 24 h; outline: as §1
[9] = Cytotoxicity against human FR2 cells assessed as growth inhibition after 24 hrs by sulforhodamine B assay; format: cell-based; details: FR2, 24 h
HCT-116 [10] = assay: Induction of apoptosis in human HCT116 cells assessed as increase in apoptotic body formation after 48 hrs by DAPI staining based fluorescence microscopy; format: functional, cell-based
Outline: (§2)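 HCT-116 cells exposed to 1, 2.5 and 5 μM for 48 h, nuclei stained with DAPI and examined by fluorescence microscopy for chromatin condensation and apoptotic bodies; untreated and paclitaxel controls.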

HCT-116 [11] = assay: Induction of apoptosis in human HCT116 cells assessed as loss of mitochondrial membrane potential after 48 hrs by rhodamine 123 staining based confocal microscopy; format: functional, cell-based
Outline: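 Rhodamine-123 staining of HCT-116 cells treated at 1, 2.5 and 5 μM; mitochondrial fluorescence intensity read by laser scanning confocal microscopy; paclitaxel (50 nM) positive control; mean ± SD.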

[12] = Anticancer activity against human HCT116 cells assessed as growth inhibition after 24 hrs by sulforhodamine B assay; format: functional, cell-based; details: HCT-116, 24 h; outline: as §1
HCT-116 [13] = assay: Anticancer activity against human HCT116 cells assessed as inhibition of colony formation at 1 to 5 uM after 48 hrs by clonogenic assay; format: functional, cell-based
Outline: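 HCT-116 cells treated at 1, 2.5 and 5 μM, then reseeded at suitable dilution (500 cells for untreated control) in six-well plates to form colonies over 1-3 weeks; survival fraction expressed relative to untreated control; paclitaxel positive control.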

HCT-116 [14] = assay: Induction of apoptosis in human HCT116 cells assessed as chromatin condensation after 48 hrs by DAPI staining based fluorescence microscopy; format: functional, cell-based; outline: as §2
HCT-116 [15] = assay: Induction of apoptosis in human HCT116 cells assessed as PARP cleavage at 50 nM after 48 hrs by Western blot analysis; format: functional, cell-based

SMILES | inhibition at 100 µM [1] [%] | inhibition at 100 µM (A549 [2]) [%] | inhibition at 100 µM [3] [%] | inhibition at 100 µM [4] [%] | also measured
COC(=O)[C@@]1(C)C(=O)/C(=C/c2ccco2)C[C@]2(C)[C@H]3CC=C4[C@@H]5[C@@H](C)[C@H](C)CC[C@]5(C)CC[C@@]4(C)[C@]3(C)CC[C@@H]12 | 44 | 48 | 16 | 18 | 
COC(=O)[C@@]1(C)C(=O)/C(=C/c2cccc([N+](=O)[O-])c2)C[C@]2(C)[C@H]3CC=C4[C@@H]5[C@@H](C)[C@H](C)CC[C@]5(C)CC[C@@]4(C)[C@]3(C)CC[C@@H]12 | 10 | 0 | 13 | 6 | 
COC(=O)[C@@]1(C)C(=O)/C(=C/c2ccccc2F)C[C@]2(C)[C@H]3CC=C4[C@@H]5[C@@H](C)[C@H](C)CC[C@]5(C)CC[C@@]4(C)[C@]3(C)CC[C@@H]12 | 44 | 47 | 23 | 0 | 
COC(=O)[C@@]1(C)C(=O)/C(=C/c2ccc(F)cc2F)C[C@]2(C)[C@H]3CC=C4[C@@H]5[C@@H](C)[C@H](C)CC[C@]5(C)CC[C@@]4(C)[C@]3(C)CC[C@@H]12 | 20 | 33 | 0 | 32 | 
COC(=O)[C@@]1(C)C(=O)/C(=C/c2ccc([N+](=O)[O-])cc2)C[C@]2(C)[C@H]3CC=C4[C@@H]5[C@@H](C)[C@H](C)CC[C@]5(C)CC[C@@]4(C)[C@]3(C)CC[C@@H]12 | 52 | 47 | 36 | 30 | 
COC(=O)[C@@]1(C)C(=O)/C(=C/c2ccncc2)C[C@]2(C)[C@H]3CC=C4[C@@H]5[C@@H](C)[C@H](C)CC[C@]5(C)CC[C@@]4(C)[C@]3(C)CC[C@@H]12 | 100 | 99 | 95 | 100 | IC50 (T47D): 1.26 µM; Activity (HCT-116 [5]): Active; Activity (HCT-116 [6]): Dose-dependent effect; IC50 (A549 [7]): 2.13 µM; IC50 [8]: 1.96 µM; IC50 [9]: 21.4 µM; Activity (HCT-116 [10]): Dose-dependent effect; Activity (HCT-116 [11]): Dose-dependent effect; IC50 [12]: 1.84 µM; inhibition (HCT-116 [13]): Dose-dependent effect; Activity (HCT-116 [14]): Dose-dependent effect
COC(=O)[C@@]1(C)C(=O)/C(=C/c2ccc(Cl)cc2)C[C@]2(C)[C@H]3CC=C4[C@@H]5[C@@H](C)[C@H](C)CC[C@]5(C)CC[C@@]4(C)[C@]3(C)CC[C@@H]12 | 10 | 7 | 6 | 0 | 
COC(=O)[C@@]1(C)C(=O)/C(=C/c2ccccc2Cl)C[C@]2(C)[C@H]3CC=C4[C@@H]5[C@@H](C)[C@H](C)CC[C@]5(C)CC[C@@]4(C)[C@]3(C)CC[C@@H]12 | 25 | 0 | 21 | 0 | 
CC(=O)O[C@H]1C(=O)[C@@]2(C)[C@H]([C@H](OC(=O)c3ccccc3)[C@]3(O)C[C@H](OC(=O)[C@H](O)[C@@H](NC(=O)c4ccccc4)c4ccccc4)C(C)=C1C3(C)C)[C@]1(OC(C)=O)CO[C@@H]1C[C@@H]2O |  |  |  |  | Activity (HCT-116 [10]): Active; Activity (HCT-116 [15]): Active
COC(=O)[C@@]1(C)C(=O)/C(=C/c2ccccn2)C[C@]2(C)[C@H]3CC=C4[C@@H]5[C@@H](C)[C@H](C)CC[C@]5(C)CC[C@@]4(C)[C@]3(C)CC[C@@H]12 | 100 | 100 | 95 | 100 | IC50 (T47D): 15.6 µM; IC50 (A549 [7]): 26.1 µM; IC50 [8]: 24.4 µM; IC50 [9]: 59 µM; IC50 [12]: 7.2 µM
COC(=O)[C@@]1(C)C(=O)/C(=C/c2ccc3ccccc3n2)C[C@]2(C)[C@H]3CC=C4[C@@H]5[C@@H](C)[C@H](C)CC[C@]5(C)CC[C@@]4(C)[C@]3(C)CC[C@@H]12 | 44 | 37 | 43 | 37 | 
COC(=O)[C@@]1(C)C(=O)CC[C@]2(C)[C@H]3CC=C4[C@@H]5[C@@H](C)[C@H](C)CC[C@]5(C)CC[C@@]4(C)[C@]3(C)CC[C@@H]12 | 44 | 56 | 21 | 58 | 
COC(=O)[C@@]1(C)C(=O)/C(=C/c2ccc(F)c(Br)c2)C[C@]2(C)[C@H]3CC=C4[C@@H]5[C@@H](C)[C@H](C)CC[C@]5(C)CC[C@@]4(C)[C@]3(C)CC[C@@H]12 | 40 | 47 | 43 | 27 | 
COC(=O)[C@@]1(C)C(=O)/C(=C/c2cc(C(F)(F)F)cc(C(F)(F)F)c2)C[C@]2(C)[C@H]3CC=C4[C@@H]5[C@@H](C)[C@H](C)CC[C@]5(C)CC[C@@]4(C)[C@]3(C)CC[C@@H]12 | 7 | 5 | 0 | 10 | 
COC(=O)[C@@]1(C)C(=O)/C(=C/c2c(Cl)cccc2Cl)C[C@]2(C)[C@H]3CC=C4[C@@H]5[C@@H](C)[C@H](C)CC[C@]5(C)CC[C@@]4(C)[C@]3(C)CC[C@@H]12 | 24 | 74 | 99 | 57 | 
COC(=O)[C@@]1(C)C(=O)/C(=C/c2cccc(Br)c2)C[C@]2(C)[C@H]3CC=C4[C@@H]5[C@@H](C)[C@H](C)CC[C@]5(C)CC[C@@]4(C)[C@]3(C)CC[C@@H]12 | 6 | 14 | 15 | 8 | 
COC(=O)[C@@]1(C)C(=O)/C(=C/c2cccs2)C[C@]2(C)[C@H]3CC=C4[C@@H]5[C@@H](C)[C@H](C)CC[C@]5(C)CC[C@@]4(C)[C@]3(C)CC[C@@H]12 | 19 | 42 | 37 | 40 | 
COC(=O)[C@@]1(C)C(=O)/C(=C/c2cc(OC)cc(OC)c2)C[C@]2(C)[C@H]3CC=C4[C@@H]5[C@@H](C)[C@H](C)CC[C@]5(C)CC[C@@]4(C)[C@]3(C)CC[C@@H]12 | 41 | 55 | 17 | 21 | 
COC(=O)[C@@]1(C)C(=O)/C(=C/c2ccc(C)cc2)C[C@]2(C)[C@H]3CC=C4[C@@H]5[C@@H](C)[C@H](C)CC[C@]5(C)CC[C@@]4(C)[C@]3(C)CC[C@@H]12 | 11 | 28 | 26 | 20 | 
COC(=O)[C@@]1(C)C(=O)/C(=C/c2ccc(Cl)cc2Cl)C[C@]2(C)[C@H]3CC=C4[C@@H]5[C@@H](C)[C@H](C)CC[C@]5(C)CC[C@@]4(C)[C@]3(C)CC[C@@H]12 | 79 | 97 | 100 | 49 | IC50 (T47D): > 100 µM; IC50 (A549 [7]): 56.1 µM; IC50 [8]: 69.5 µM; IC50 [9]: > 100 µM; IC50 [12]: > 100 µM
COC(=O)[C@@]1(C)C(=O)/C(=C/c2ccc(OC(F)(F)F)cc2)C[C@]2(C)[C@H]3CC=C4[C@@H]5[C@@H](C)[C@H](C)CC[C@]5(C)CC[C@@]4(C)[C@]3(C)CC[C@@H]12 | 35 | 14 | 78 | 0 | 
COC(=O)[C@@]1(C)C(=O)/C(=C/c2ccccc2[N+](=O)[O-])C[C@]2(C)[C@H]3CC=C4[C@@H]5[C@@H](C)[C@H](C)CC[C@]5(C)CC[C@@]4(C)[C@]3(C)CC[C@@H]12 | 11 | 42 | 100 | 21 | 
